Test results from ChEMBL document CHEMBL1649091, “Flavonoids with an oligopolysulfated moiety: a new class of anticoagulant agents” (J Med Chem, 2011).
Activity calls are given as the source filed them. The rule behind the calls is not given here.

Tests used:
[1] = molecular target: Coagulation factor X (Homo sapiens) (UniProt P00742); experiment: Inhibition of human factor 10a assessed as 125 x 10^-6M chromogenic TH substrate hydrolysis at 1 x 10^-3M
Method in brief: (§1)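 Direct FXa test, with buffer in place of ATIII: compound in water in 50 mM Tris/HCl pH 8.3, 227 mM NaCl, 0.1% BSA, 10 min at 37 °C. Human FXa (0.5 U/mL final) added for 10 min, then CBS 31.39 (25 or 125 × 10^-6 M). Read at 405 nm every 12 s for 20 min. Percent inhibition from initial slope against water control, Michaelis-Menten fit.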

[2] = molecular target: T1, Coagulation factor X/antithrombin III (Homo sapiens) (UniProt P01008+P00742); experiment: Inhibition of human antithrombin 3/factor 10a assessed as 125 x 10^-6M CBS31.39 substrate hydrolysis at 0.5 x 10^-3M; format: protein-complex assay
[3] = molecular target: Coagulation factor X (Homo sapiens) (UniProt P00742); experiment: Inhibition of human factor 10a assessed as 125 x 10^-6M chromogenic TH substrate hydrolysis at 0.5 x 10^-3M; method in brief: as §1
Blood [4] = experiment: Anticoagulant activity in human whole blood assessed as alpha angle at 6.25 x 10^-4M by thromboelastography in presence of intrinsic activators; format: functional
Method in brief: (§2)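 Citrated whole blood from healthy donors (1:9 citrate), run within 5 h on a ROTEM analyzer. Compound in saline diluted 1:16 into blood to the final concentration stated; saline control. Intrinsic (InTEM) or extrinsic (ExTEM) activator added. Clot monitored at 37 °C in an oscillating cup-and-pin system for up to 60 min, giving R, K, angle and MA.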

Blood [5] = experiment: Anticoagulant activity in human whole blood assessed as clotting formation time at 6.25 x 10^-4M by thromboelastography in presence of intrinsic activators; format: functional; method in brief: as §2
Blood [6] = experiment: Anticoagulant activity in human whole blood assessed as maximum amplitude at 6.25 x 10^-4M by thromboelastography in presence of intrinsic activators; format: functional; method in brief: as §2
[7] = molecular target: T1, Coagulation factor X/antithrombin III (Homo sapiens); experiment: Inhibition of human antithrombin 3/factor 10a assessed as 125 x 10^-6M CBS31.39 substrate hydrolysis at 2 x 10^-3M; format: protein-complex assay
Homo sapiens = species: Homo sapiens; experiment: (§3) Anticoagulant activity in human plasma assessed as concentration required to double thrombin time; format: functional
Method in brief: (§4)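 Citrated pooled normal human plasma mixed 1:1 with compound in water (final 5 × 10-3 to 0.05 × 10^-3 M) and held 2 min at 37 °C. APTT: reagent added, 6 min at 37 °C, then 25 mmol/L CaCl2. PT: prewarmed PT reagent. TT: prewarmed thrombin (100 U/mL). Clotting read on a coagulometer, duplicate, three days (n = 6). Doubling concentration taken from linear regression of each concentration-response curve.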

[8] = molecular target: Coagulation factor X (Homo sapiens) (UniProt P00742); experiment: Inhibition of human factor 10a assessed as 25 x 10^-6M chromogenic TH substrate hydrolysis at 1 x 10^-3M; method in brief: as §1
[9] = molecular target: T1, Coagulation factor X/antithrombin III (Homo sapiens); experiment: Inhibition of human antithrombin 3/factor 10a assessed as 125 x 10^-6M CBS31.39 substrate hydrolysis at 1 x 10^-3M; format: protein-complex assay
Blood [10] = experiment: Anticoagulant activity in human whole blood assessed as maximum amplitude at 6.25 x 10^-4M by thromboelastography in presence of extrinsic activators; format: functional; method in brief: as §2
[11] = molecular target: Coagulation factor X (Homo sapiens) (UniProt P00742); experiment: Inhibition of human factor 10a assessed as 25 x 10^-6M chromogenic TH substrate hydrolysis at 2 x 10^-3M; method in brief: as §1
Blood [12] = experiment: Anticoagulant activity in human whole blood assessed as clotting time at 6.25 x 10^-4M by thromboelastography in presence of intrinsic activators; format: functional; method in brief: as §2
[13] = molecular target: Coagulation factor X (Homo sapiens) (UniProt P00742); experiment: Inhibition of human factor 10a assessed as 125 x 10^-6M chromogenic TH substrate hydrolysis at 2 x 10^-3M; method in brief: as §1
[14] = Anticoagulant activity in human plasma assessed as concentration required to double prothrombin time; format: functional; method in brief: as §4
Blood [15] = experiment: Anticoagulant activity in human whole blood assessed as clotting formation time at 6.25 x 10^-4M by thromboelastography in presence of extrinsic activators; format: functional; method in brief: as §2
[16] = molecular target: T1, Coagulation factor X/antithrombin III (Homo sapiens); experiment: Inhibition of human antithrombin 3/factor 10a assessed as 25 x 10^-6M CBS31.39 substrate hydrolysis at 2 x 10^-3M; format: protein-complex assay
Blood [17] = experiment: Anticoagulant activity in human whole blood assessed as alpha angle at 6.25 x 10^-4M by thromboelastography in presence of extrinsic activators; format: functional; method in brief: as §2
[18] = molecular target: Coagulation factor X (Homo sapiens) (UniProt P00742); experiment: Inhibition of human factor 10a assessed as 25 x 10^-6M chromogenic TH substrate hydrolysis at 0.5 x 10^-3M; method in brief: as §1
[19] = molecular target: T1, Coagulation factor X/antithrombin III (Homo sapiens); experiment: Inhibition of human antithrombin 3/factor 10a assessed as 25 x 10^-6M CBS31.39 substrate hydrolysis at 0.5 x 10^-3M; format: protein-complex assay
[20] = molecular target: T1, Coagulation factor X/antithrombin III (Homo sapiens); experiment: Inhibition of human antithrombin 3/factor 10a assessed as 25 x 10^-6M CBS31.39 substrate hydrolysis at 1 x 10^-3M; format: protein-complex assay
[21] = Anticoagulant activity in human plasma assessed as concentration required to double activated partial prothrombin time; format: functional; method in brief: as §4
[22] = molecular target: Prothrombin (Homo sapiens) (UniProt P00734); experiment: Inhibition of human thrombin
Method in brief: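 Direct thrombin assay without ATIII: compound in water in 50 mM Tris/HCl pH 8.3, 227 mM NaCl, 0.1% BSA, 10 min at 37 °C. Human thrombin (0.06 U/mL final) added for 10 min, then Chromozym TH (178 × 10^-6 M). Read at 405 nm every 12 s for 20 min. Percent inhibition from initial slope against water control. Duplicates on ≥3 days.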

Blood [23] = experiment: Anticoagulant activity in human whole blood assessed as clotting time at 6.25 x 10^-4M by thromboelastography in presence of extrinsic activators; format: functional; method in brief: as §2
[24] = Antiplatelet activity against collagen EPI-induced human platelet aggregation assessed as closure time at 6.25 x 10^-4M; format: functional
Method in brief: (§5)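 Compound solution added to citrated human whole blood (125 µL into 1875 µL) to the final concentration stated, then run on a PFA-100 in collagen/ADP and collagen/epinephrine cartridges. Closure time is the time until platelets occlude the membrane aperture, in seconds. Mean ± SEM of three independent experiments.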

[25] = Antiplatelet activity against collagen ADP-induced human platelet aggregation assessed as closure time at 6.25 x 10^-4M; format: functional; method in brief: as §5
Plasma [26] = experiment: Anticoagulant activity in human plasma assessed as increase in activated partial prothrombin time at 5 x 10^-3M relative to control; format: functional
Method in brief: (§6)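 Citrated pooled normal human plasma, 1:1 with compound in water (water control), held 2 min at 37 °C before coagulometer reading. APTT: reagent, 6 min at 37 °C, then 25 mmol/L CaCl2. PT: prewarmed reagent. TT: prewarmed 100 U/mL thrombin. Ratio is clotting time with compound over time with water. Duplicates repeated on three days (n = 6).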

Plasma [27] = experiment: Anticoagulant activity in human plasma assessed as increase in prothrombin time at 5 x 10^-3M relative to control; format: functional; method in brief: as §6
Plasma [28] = experiment: Anticoagulant activity in human plasma assessed as increase in thrombin time at 5 x 10^-3M relative to control; format: functional, cell-free; method in brief: as §6
Plasma [29] = experiment: Anticoagulant activity in human plasma assessed as increase in thrombin time at 0.5 x 10^-3M relative to control; format: functional, cell-free; method in brief: as §6
[30] = as §3; format: functional; method in brief: as §4
Mus musculus [31] = experiment: Anticoagulant activity in mouse assessed as increase in activated partial prothrombin time at 150 umol/kg, ip relative to control; format: functional
Method in brief: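 Adult male CD1 mice (30-35 g) given compound in saline ip at 150 µmol/kg, fasted on the day. Citrated portal vein blood taken at 30, 60 and 120 min. APTT measured in platelet-poor plasma. Expressed as ratio to saline-treated mice, mean ± SEM of three experiments.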

Mus musculus [32] = experiment: Hepatotoxicity in mouse liver assessed as change in plasma GOT/GPT level at 150 umol/kg, ip; format: toxicity, organism-based; settings: in vivo
Method in brief: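 Male CD1 mice (30-35 g), compound in saline ip at 150 µmol/kg. Portal vein citrated blood taken at 30, 60 and 120 min. GOT and GPT (U/L) measured in platelet-poor plasma on an automated chemistry analyzer. Four independent experiments, mean ± SEM.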

[33] = Stability of the compound in human plasma assessed as compound remaining after 3 hrs; format: ADME, cell-free; settings: read-out: Activity
Method in brief: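 Compound at 25 µM final in human plasma diluted 1:1 with PBS pH 7.4, shaken at 37 °C for 180 min. Time-zero and 180-min samples quenched with TBA buffer and cold acetonitrile, then centrifuged. Supernatant dried, redissolved and analysed by HPLC. Three independent samples per time point.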

Plasma [34] = experiment: Anticoagulant activity in human plasma assessed as increase in activated partial prothrombin time at 0.5 x 10^-3M relative to control; format: functional; method in brief: as §6
Plasma [35] = experiment: Anticoagulant activity in human plasma assessed as increase in prothrombin time at 0.5 x 10^-3M relative to control; format: functional; method in brief: as §6

Sequence of Coagulation factor X (Homo sapiens) (P00742 41-179 limits assumed): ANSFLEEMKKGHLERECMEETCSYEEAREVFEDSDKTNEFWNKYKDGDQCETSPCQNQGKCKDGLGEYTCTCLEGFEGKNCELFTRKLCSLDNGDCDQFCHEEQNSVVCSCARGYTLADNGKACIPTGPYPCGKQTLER
Sequence of Coagulation factor X (Homo sapiens) (P00742 235-488 limits assumed): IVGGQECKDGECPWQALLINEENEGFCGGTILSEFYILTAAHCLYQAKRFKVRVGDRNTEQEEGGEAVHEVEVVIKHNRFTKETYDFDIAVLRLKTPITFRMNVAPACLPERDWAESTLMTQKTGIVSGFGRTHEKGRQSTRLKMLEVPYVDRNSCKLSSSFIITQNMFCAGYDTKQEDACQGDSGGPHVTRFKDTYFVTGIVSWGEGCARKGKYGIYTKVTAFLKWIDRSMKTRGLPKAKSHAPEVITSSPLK

SMILES	inhibition [1]	inhibition [2] [%]	inhibition [3]	Activity (Blood [4]) [degree]	Time (Blood [5]) [s]	Activity (Blood [6]) [mm]	inhibition [7] [%]	inhibition [8]	inhibition [9] [%]	Activity (Blood [10]) [mm]	Time (Blood [12]) [s]	inhibition [13]	2PT [14] [µM]	Time (Blood [15]) [s]	inhibition [16] [%]	Activity (Blood [17]) [degree]	inhibition [18]	inhibition [19]	inhibition [20] [%]	2aPTT [21] [µM]	also measured
COc1ccc([C@@H]2CC(=O)c3c(O)cc(O[C@@H]4O[C@H](CO[C@@H]5O[C@@H](C)[C@H](OS(=O)(=O)O)[C@@H](OS(=O)(=O)O)[C@H]5OS(=O)(=O)O)[C@@H](OS(=O)(=O)O)[C@H](OS(=O)(=O)O)[C@H]4OS(=O)(=O)O)cc3O2)cc1O	inactive	39.7	inactive	57	214	40	58.1	inactive	46.2	59	300	inactive	3620	116	49.6	70	inactive	30.5%	40.2	413	Activity (Homo sapiens): inactive; inhibition [11]: inactive; inhibition [22]: inactive; Time (Blood [23]): 59 s; Time [24]: 167 s; Time [25]: 139 s
COc1ccc([C@@H]2CC(=O)c3c(O)cc(OS(=O)(=O)O)cc3O2)cc1OS(=O)(=O)O [HESPERETIN 3',7-O-DISULFATE]	–	–	–	–	–	–	–	–	–	–	–	–	–	–	–	–	–	–	–	–	fold change (FC) (Plasma [26]): 1.1; fold change (FC) (Plasma [27]): 1.2; Activity (Plasma [28]): inactive; Activity (Plasma [29]): inactive
COc1ccc(-c2cc(=O)c3c(O)cc(O[C@@H]4O[C@H](CO[C@@H]5O[C@@H](C)[C@H](OS(=O)(=O)O)[C@@H](OS(=O)(=O)O)[C@H]5OS(=O)(=O)O)[C@@H](OS(=O)(=O)O)[C@H](OS(=O)(=O)O)[C@H]4OS(=O)(=O)O)cc3o2)cc1O	inactive	28.9	inactive	57	229	45	50.7	inactive	38.7	54	267	23.4%	2230	150	43.7	68	inactive	inactive	22.6	435	Activity [30]: > 5000 µM; fold change (FC) (Mus musculus [31]): 1.5; Activity (Mus musculus [32]): Non-toxic; remaining at 3 h [33]: 95%; inhibition [22]: inactive; Time (Blood [23]): 49 s; Time [24]: 171 s; Time [25]: 162 s
COc1ccc(-c2cc(=O)c3c(O)cc(OS(=O)(=O)O)cc3o2)cc1OS(=O)(=O)O	–	–	–	–	–	–	–	–	–	–	–	–	–	–	–	–	–	–	–	–	Activity (Plasma [28]): inactive; Activity (Plasma [29]): inactive; fold change (FC) (Plasma [34]): 1.65; fold change (FC) (Plasma [35]): 1.1
C[C@H]1O[C@@H](OC[C@@H]2O[C@H](Oc3c(-c4ccc(OCCOS(=O)(=O)O)c(OCCOS(=O)(=O)O)c4)oc4cc(OCCOS(=O)(=O)O)cc(O)c4c3=O)[C@@H](OS(=O)(=O)O)[C@H](OS(=O)(=O)O)[C@H]2OS(=O)(=O)O)[C@@H](OS(=O)(=O)O)[C@@H](OS(=O)(=O)O)[C@@H]1OS(=O)(=O)O	38.8%	20.3	inactive	67	122	64	33.6	41.9%	24.8	61	560	53.3%	835	111	56	69	25.7%	28.1%	47.6	145	Activity [30]: 867 µM; inhibition [22]: inactive; Time (Blood [23]): 105 s; Time [24]: >300 s; Time [25]: 204 s
